Usually IC50 stands for the point on the concentration scale where inhibition reaches its midpoint.

The results in this text go back to ChEMBL document CHEMBL4627371, “Discovery of novel heat shock protein (Hsp90) inhibitors based on luminespib with potent antitumor activity” (Bioorg Med Chem Lett, 2020).

For data set [1], the target named is T1, Heat shock protein HSP90 (Homo sapiens, UniProt P07900+P08238). In words: Inhibition of HSP90 ATPase activity (unknown origin). Type of data set: protein assay.
A further data set relates to HCT-116. In words: Cytotoxicity against human HCT116 cells assessed as cell growth inhibition. The class given is functional, cell-based.
For data set [2], the target named is T1, Heat shock protein HSP90. Briefly: Inhibition of HSP90 (unknown origin) assessed as HER2 degradation by cell-based assay.
For data set [3], the system named is A2780. In words: Cytotoxicity against human A2780 cells assessed as cell growth inhibition. Type of data set: functional, cell-based.
Data set [4] in a line: Toxicity in BALB/c nu/nu mouse xenografted with human A2780 cells assessed as effect on body weight at 50 mg/kg, iv administered 3 times a week for 2 weeks starting from 5 to 6 days post tumor inoculation. The class given is organism-based. The following applies: in vivo. The method, boiled down: (§1)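 Human A2780 ovarian adenocarcinoma cells were cultured and implanted into BALB/c-nu/nude mice, n = 6 per group. Tumor size and volume were measured 5 or 6 days later. Compounds were suspended in 1% carboxymethyl cellulose and given intravenously. Deaths and body weight were monitored. Tumor growth inhibition = [1 − (mean treated tumor volume)/(mean control tumor volume)] × 100%.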
(A xenograft is tissue or cells of one species grown in another, often human tumour cells in immunodeficient mice.)

Data set [5] can be described thus: Toxicity in BALB/c nu/nu mouse xenografted with human A2780 cells assessed as mouse death at 50 mg/kg, iv administered 3 times a week for 2 weeks starting from 5 to 6 days post tumor inoculation. Type of data set: organism-based. The conditions noted are these: in vivo. The method, boiled down:
as §1

Data set [6] deals with A2780. Briefly: Antitumor activity against human A2780 cells xenografted in BALB/c nu/nu mouse assessed as tumor growth inhibition at 50 mg/kg, iv administered 3 times a week for 2 weeks starting from 5 to 6 days post tumor inoculation relative to control. The class given is functional. The conditions noted are these: read-out: TGI. The method, boiled down: as §1

The structures appear in SMILES notation.

As for `CCNC(=O)c1noc(-c2cc(C(C)C)c(O)cc2O)c1-c1cc(COCC(=O)OC)no1`, the IC50 came to 443 nM against Heat shock protein HSP90 [1] and 262 nM in the data set on HCT-116.

For the molecule `CCNC(=O)c1noc(-c2cc(C(C)C)c(O)cc2O)c1-c1cc(CN)no1`, the IC50 at Heat shock protein HSP90 [2] turned out to be 171 nM; against Heat shock protein HSP90 [1], 674 nM; with HCT-116, 84 nM.

Take `CCNC(=O)c1noc(-c2cc(C(C)C)c(O)cc2O)c1-c1cc(CN2CCOCC2)no1`: the IC50 was 50 nM at Heat shock protein HSP90 [2], 595 nM on Heat shock protein HSP90 [1] and 28 nM with HCT-116.

As to `CCNC(=O)c1noc(-c2cc(C(C)C)c(O)cc2O)c1-c1cnn(CC)c1`, the IC50 was found to be 13 nM on Heat shock protein HSP90 [2], 532 nM against Heat shock protein HSP90 [1], 26 nM in the data set with HCT-116 and 30 nM in the data set with A2780 [3].

Consider `CCNC(=O)c1noc(-c2cc(C(C)C)c(O)cc2O)c1-c1cnn(C(C)C)c1`, for which the IC50 on Heat shock protein HSP90 [2] stood at 19 nM; on Heat shock protein HSP90 [1], 542 nM; in the data set on HCT-116, 21 nM; in the data set with A2780 [3], 21 nM.

On to `CCCNCc1cc(-c2c(C(=O)NCC)noc2-c2cc(C(C)C)c(O)cc2O)on1`, for which the values for the concentration for half-maximal inhibition (IC50) at Heat shock protein HSP90 [2], against Heat shock protein HSP90 [1] and in the data set on HCT-116 were 24 nM, 465 nM and 117 nM, respectively.

Regarding `CCNC(=O)c1noc(-c2cc(C(C)C)c(O)cc2O)c1-c1cc(CN2CCN(C)CC2)no1`, the IC50 came out at 572 nM on Heat shock protein HSP90 [1] and 340 nM in the data set on HCT-116.

Regarding `CCNC(=O)c1noc(-c2cc(C(C)C)c(O)cc2O)c1-c1cc(C(N)=O)no1`, the IC50 at Heat shock protein HSP90 [2] worked out at 52 nM; against Heat shock protein HSP90 [1], 657 nM; in the data set on HCT-116, 79 nM; with A2780 [3], 15 nM.

On to `CCNC(=O)c1noc(-c2cc(C(C)C)c(O)cc2O)c1-c1cc(CN2CCCCC2)no1`, for which the IC50 was 62 nM on Heat shock protein HSP90 [2], 752 nM against Heat shock protein HSP90 [1], 93 nM in the data set on HCT-116 and 62 nM in the data set on A2780 [3].

As to `CCNC(=O)c1noc(-c2cc(C(C)C)c(O)cc2O)c1-c1cc(CN(C)C)no1`, the IC50 was 33 nM at Heat shock protein HSP90 [2], 490 nM at Heat shock protein HSP90 [1], 92 nM in the data set with HCT-116 and 31 nM in the data set on A2780 [3].

Take `CCNC(=O)c1noc(-c2cc(C(C)C)c(O)cc2O)c1-c1cc(COS(C)(=O)=O)no1`: the half-inhibitory concentration (IC50) at Heat shock protein HSP90 [1] stood at 476 nM; in the data set with HCT-116, 400 nM.

Regarding `CCNC(=O)c1noc(-c2cc(C(C)C)c(O)cc2O)c1-c1cc(CNCCO)no1`, the half-maximal inhibitory concentration (IC50) on Heat shock protein HSP90 [1] turned out to be 975 nM; with HCT-116, 111 nM.

On to `CCNC(=O)c1noc(-c2cc(C(C)C)c(O)cc2O)c1-c1cc(CNC(C)=O)no1`, for which the IC50 at Heat shock protein HSP90 [2] is 71 nM; on Heat shock protein HSP90 [1] it was 500 nM; in the data set with HCT-116, 167 nM.

Take `CCNC(=O)c1noc(-c2cc(C(C)C)c(O)cc2O)c1-c1cc(CN2CCCC2)no1`: the half-maximal inhibitory concentration (IC50) is 38 nM at Heat shock protein HSP90 [2], 686 nM against Heat shock protein HSP90 [1], 51 nM with HCT-116 and 55 nM in the data set on A2780 [3].

Regarding `CCNC(=O)c1noc(-c2cc(C(C)C)c(O)cc2O)c1-c1cc(CC#N)no1`, the figures for the IC50 against Heat shock protein HSP90 [1] and with HCT-116 were 470 nM and 79 nM, respectively.

As for `CCNC(=O)c1noc(-c2cc(C(C)C)c(O)cc2O)c1-c1cc(CF)no1`, the IC50 at Heat shock protein HSP90 [2] came to 27 nM; against Heat shock protein HSP90 [1], 410 nM; in the data set with HCT-116, 63 nM; in the data set on A2780 [3], 28 nM.

Take `CCCN(CCC)Cc1cc(-c2c(C(=O)NCC)noc2-c2cc(C(C)C)c(O)cc2O)on1`: the figures for the IC50 at Heat shock protein HSP90 [2], against Heat shock protein HSP90 [1] and in the data set with HCT-116 were 117 nM, 413 nM and 183 nM, respectively.

For the molecule `CCNC(=O)c1noc(-c2cc(C(C)C)c(O)cc2O)c1-c1cc(C(=O)NC)no1`, the half-inhibitory concentration (IC50) at Heat shock protein HSP90 [2] came to 24 nM; at Heat shock protein HSP90 [1], 489 nM; in the data set on HCT-116 it was 124 nM; with A2780 [3] it was 100 nM.

On to `CCNC(=O)c1noc(-c2cc(C(C)C)c(O)cc2O)c1-c1ccn(C(C)C)n1`, for which the IC50 came out at 14 nM on Heat shock protein HSP90 [2], 543 nM against Heat shock protein HSP90 [1], 19 nM in the data set on HCT-116 and 45 nM in the data set with A2780 [3]. Moreover, the Activity result in data set [4] and in data set [5] was “Non-Toxic” throughout. In addition, the inhibition in vivo at 50 mg/kg in the data set on A2780 [6] was determined as 49.8%.

As for `CCNC(=O)c1noc(-c2cc(C(C)C)c(O)cc2O)c1-c1cc[nH]n1`, the IC50 at Heat shock protein HSP90 [2] came out at 45 nM; against Heat shock protein HSP90 [1], 524 nM; in the data set on HCT-116, 36 nM; in the data set on A2780 [3] it was 33 nM. The Activity entry in data set [4] and in data set [5] was “Non-Toxic” in each case. The inhibition in vivo at 50 mg/kg with A2780 [6] was found to be 46.4%.

With `CCNC(=O)c1noc(-c2cc(C(C)C)c(O)cc2O)c1-c1cc(CNC)no1`, the IC50 against Heat shock protein HSP90 [1] is 436 nM; in the data set with HCT-116 it was 164 nM.

Take `CCNC(=O)c1noc(-c2cc(C(C)C)c(O)cc2O)c1-c1cc(CNC(C)C)no1`: the IC50 on Heat shock protein HSP90 [2] worked out at 18 nM; against Heat shock protein HSP90 [1], 521 nM; in the data set with HCT-116 it was 109 nM; with A2780 [3], 38 nM.

As to `CCNC(=O)c1noc(-c2cc(C(C)C)c(O)cc2O)c1-c1cc(C(=O)N2CCSCC2)no1`, the IC50 on Heat shock protein HSP90 [1] turned out to be 566 nM; with A2780 [3] it was 207 nM.

Regarding `CCNCc1cc(-c2c(C(=O)NCC)noc2-c2cc(C(C)C)c(O)cc2O)on1`, the IC50 at Heat shock protein HSP90 [2] is 23 nM; against Heat shock protein HSP90 [1] it was 475 nM; in the data set with HCT-116, 45 nM; in the data set with A2780 [3] it was 45 nM. Moreover, the Activity entry in data set [4] and in data set [5] was “Non-Toxic” in each case. The inhibition in vivo at 50 mg/kg in the data set with A2780 [6] is 40.3%.

In the case of `CCNC(=O)c1noc(-c2cc(C(C)C)c(O)cc2O)c1-c1ccn(C)n1`, the IC50 is 16 nM at Heat shock protein HSP90 [2], 522 nM against Heat shock protein HSP90 [1], 16 nM in the data set with HCT-116 and 12 nM in the data set on A2780 [3].

For `CCNC(=O)c1noc(-c2cc(C(C)C)c(O)cc2O)c1-c1cnn(C)c1`, the half-inhibitory concentration (IC50) on Heat shock protein HSP90 [2] was determined as 19 nM; against Heat shock protein HSP90 [1], 482 nM; in the data set with HCT-116 it was 41 nM; in the data set with A2780 [3], 20 nM.

Take `CCNC(=O)c1noc(-c2cc(C(C)C)c(O)cc2O)c1-c1ccn(CC)n1`: the IC50 on Heat shock protein HSP90 [2] came to 12 nM; on Heat shock protein HSP90 [1], 553 nM; in the data set with HCT-116 it was 25 nM; in the data set on A2780 [3], 13 nM.

Regarding `CCNC(=O)c1noc(-c2cc(C(C)C)c(O)cc2O)c1-c1cc(C(=O)N2CCOCC2)no1`, the IC50 was found to be 52 nM at Heat shock protein HSP90 [2], 583 nM against Heat shock protein HSP90 [1], 60 nM in the data set on HCT-116 and 85 nM with A2780 [3].

With `CCNC(=O)c1noc(-c2cc(C(C)C)c(O)cc2O)c1-c1cc(CNC(=O)CC)no1`, the IC50 at Heat shock protein HSP90 [2] was determined as 50 nM; at Heat shock protein HSP90 [1] it was 382 nM; in the data set on HCT-116 it was 78 nM.

Regarding `CCNC(=O)c1noc(-c2cc(C(C)C)c(O)cc2O)c1-c1cc(COCC(N)=O)no1`, the values for the IC50 at Heat shock protein HSP90 [2], against Heat shock protein HSP90 [1] and in the data set with HCT-116 were 50 nM, 452 nM and 97 nM, respectively.

For `CCNC(=O)c1noc(-c2cc(C(C)C)c(O)cc2O)c1-c1cc(COCC(=O)O)no1`, the IC50 at Heat shock protein HSP90 [1] was determined as 1280 nM.

On to `CCNC(=O)c1noc(-c2cc(C(C)C)c(O)cc2O)c1-c1cc(C(=O)O)no1`, for which the IC50 stood at 1870 nM at Heat shock protein HSP90 [1] and 20000 nM with A2780 [3].

As for `CCNC(=O)c1noc(-c2cc(C(C)C)c(O)cc2O)c1-c1cc(C(=O)OCC)no1`, the results for the IC50 on Heat shock protein HSP90 [1] and in the data set with A2780 [3] were 447 nM and 9000 nM, respectively.

`CCCn1ccc(-c2c(C(=O)NCC)noc2-c2cc(C(C)C)c(O)cc2O)n1`: the IC50 on Heat shock protein HSP90 [2] stood at 24 nM; at Heat shock protein HSP90 [1] it was 584 nM; with HCT-116, 49 nM; in the data set on A2780 [3], 27 nM.

With `CCNC(=O)c1noc(-c2cc(C(C)C)c(O)cc2O)c1-c1cc(CN2CCSCC2)no1`, the IC50 on Heat shock protein HSP90 [2] was determined as 38 nM; on Heat shock protein HSP90 [1], 440 nM; with HCT-116 it was 67 nM; in the data set on A2780 [3] it was 64 nM.

For `C=CCNCc1cc(-c2c(C(=O)NCC)noc2-c2cc(C(C)C)c(O)cc2O)on1`, the IC50 was 67 nM on Heat shock protein HSP90 [2] and 435 nM against Heat shock protein HSP90 [1].

Consider `CCNC(=O)c1noc(-c2cc(C(C)C)c(O)cc2O)c1-c1cc(CN(CC)CC)no1`, for which the IC50 was found to be 52 nM at Heat shock protein HSP90 [2], 468 nM on Heat shock protein HSP90 [1], 38 nM with HCT-116 and 78 nM in the data set on A2780 [3]. The Activity result in data set [4] and in data set [5] was “Non-Toxic” each time. Further, the inhibition in vivo at 50 mg/kg in the data set with A2780 [6] came out at 12.8%.
